Source: ChEMBL document CHEMBL3784952, “Design, discovery, modelling, synthesis, and biological evaluation of novel and small, low toxicity s-triazine derivatives as HIV-1 non-nucleoside reverse transcriptase inhibitors” (Bioorg Med Chem, 2016)
pIC50: −log10 of the molar value. “And” between values parts separate entries of the source, which are not always exact repeats. Identical values can stand only once. The source made the active and inactive calls. The calls are words filed in the database; no cut-off is given here.

How the values were obtained:
[1] = test system: Human immunodeficiency virus 1; assay: Antiviral activity against HIV1 virus-like particles harboring wild type reverse transcriptase infected in human U2OS cells after 24 hrs by Renilla luciferase assay; format: functional, organism-based; settings: for pIC50: read-out: IC50
Procedure, shortened: (§1)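 U2OS cells seeded 5 × 10^4 per well, infected next day with HIV-1 VLPs carrying wt or mutant RT at MOI 0.01 with polybrene 6 μg/mL plus compound; 1 h at 37 °C, washed, compound-containing media 24 h, then compound-free media 24 h. Lysate Gluc activity (Renilla luciferase reagent) normalised to protein.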

[2] = Cytotoxicity against human U2OS cells assessed as reduction of cell viability after 48 hrs; format: cell-based
Procedure, shortened: (§2)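 Impedance-based real-time viability: U2OS (3.5 × 10^3) or TZM-bl (8.5 × 10^3) cells seeded on electrode plates, compounds in DMSO added 24 h later (final DMSO 0.5%), cell index recorded over a further 48 h. CC50 = concentration lowering cell index by 50% relative to DMSO-only cells.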

[3] = test system: Human immunodeficiency virus 1; assay: Antiviral activity against HIV1 virus-like particles harboring wild type reverse transcriptase infected in human U2OS cells assessed as remaining viral activity at 50 uM after 24 hrs by Renilla luciferase assay relative to control; format: functional; procedure, shortened: as §1
[4] = target: Human immunodeficiency virus type 1 reverse transcriptase (Human immunodeficiency virus 1) (UniProt Q72547); assay: (§3) Inhibition of recombinant HIV1 reverse transcriptase using 234-nt long RNA/18-mer DNA oligonucleotide as template/primer assessed as remaining activity at 200 uM preincubated for 15 mins followed by incubation with template/primer for 40 mins by liquid scintillation counting in presence of alpha[P33]-dCTP relative to control
[5] = target: Human immunodeficiency virus type 1 reverse transcriptase (Human immunodeficiency virus 1) (UniProt Q72547); assay: as §3, with “50” for “200”
[6] = target: Human immunodeficiency virus type 1 reverse transcriptase (Human immunodeficiency virus 1, UniProt Q72547); assay: (§4) Inhibition of HIV1 reverse transcriptase using 234-nt long RNA/18-mer DNA oligonucleotide as template/primer preincubated for 15 mins followed by incubation with template/primer for 40 mins by liquid scintillation counting in presence of alpha[P33]-dCTP; settings: for pIC50: read-out: IC50
[7] = (§5) Cytotoxicity against human U2OS cells assessed as cell viability at 50 uM after 48 hrs relative to control; format: cell-based; settings: U2OS cells, read-out: Activity
Procedure, shortened: (§6)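 U2OS cells seeded at 3.5 × 10^3 on electrode plates; after 24 h compound added at a single concentration (final DMSO 0.5%) and impedance cell index followed for 48 h. Graded against DMSO-treated cells: >50% reduction toxic, 20-50% moderately toxic, ≤20% non-toxic.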

[8] = test system: Human immunodeficiency virus 1; assay: Antiviral activity against HIV1 virus-like particles harboring wild type reverse transcriptase infected in human U2OS cells assessed as remaining viral activity at 5 uM after 24 hrs by Renilla luciferase assay relative to control; format: functional; procedure, shortened: as §1
[9] = (§7) Cytotoxicity against human U2OS cells assessed as cell viability at 5 uM after 48 hrs relative to control; format: cell-based; settings: U2OS cells, read-out: Activity; procedure, shortened: as §6
[10] = Cytotoxicity against human TZM-bl cells assessed as reduction of cell viability after 48 hrs; format: cell-based; procedure, shortened: as §2
[11] = target: Human immunodeficiency virus type 1 reverse transcriptase (Human immunodeficiency virus 1) (UniProt Q72547); assay: as §4
[12] = test system: Human immunodeficiency virus 1; assay: Antiviral activity against HIV1 virion infected in human TZM-bl cells after 48 hrs by firefly luciferase assay; format: functional, organism-based; settings: for pIC50: Human immunodeficiency virus 1, TZM-bl, 48 h, read-out: IC50
Procedure, shortened: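 TZM-bl cells (LTR-driven firefly luciferase), 5 × 10^4 per well, infected next day with ACH-2-derived HIV-1 stock (PMA-induced; 30 ng p24 per well) plus compound for 2 h at 37 °C; medium then replaced with compound-containing medium for 48 h.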

[13] = test system: Human immunodeficiency virus 1; assay: Antiviral activity against HIV1 virus-like particles harboring reverse transcriptase K103N mutant infected in human U2OS cells after 24 hrs by Renilla luciferase assay; format: functional, organism-based; procedure, shortened: as §1
[14] = test system: Human immunodeficiency virus 1; assay: Antiviral activity against HIV1 virus-like particles harboring reverse transcriptase Y181C mutant infected in human U2OS cells after 24 hrs by Renilla luciferase assay; format: functional, organism-based; procedure, shortened: as §1
[15] = test system: Human immunodeficiency virus 1; assay: Antiviral activity against HIV1 virus-like particles harboring reverse transcriptase K103N/Y181C double mutant infected in human U2OS cells after 24 hrs by Renilla luciferase assay; format: functional, organism-based; procedure, shortened: as §1
[16] = Selectivity index, ratio of CC50 for human U2OS cells to IC50 for HIV1 virus-like particles infected in U2OS cells; format: functional
[17] = Selectivity index, ratio of CC50 for human TZM-bl cells to IC50 for HIV1 virion […]; format: functional
[18] = test system: Human immunodeficiency virus 1; assay: Potency index, ratio of nevirapine IC50 to compound IC50 for HIV1 virus-like particles infected in human U2OS cells; format: functional
[19] = test system: Human immunodeficiency virus 1; assay: Selectivity ratio of IC50 for HIV1 virus-like particles harboring reverse transcriptase K103N/Y181C double mutant to IC50 for HIV1 virus-like particles harboring wild type reverse transcriptase; format: functional
[20] = test system: U2OS; assay: as §5; format: cell-based; settings: u2os, 48 h, 50 µM; procedure, shortened: as §6
[21] = test system: U2OS; assay: as §7; format: cell-based; settings: u2os, 48 h, 5 µM; procedure, shortened: as §6
[22] = Human immunodeficiency virus 1, U2OS, 24 h

SMILES	pIC50 [1, 22]	CC50 at 48 h [2] [µM]	Activity [3] [%]	Activity [4]	Activity [5]	pIC50 [6]	viability at 48 h, 50 µM [7] [%]	also measured
c1coc(CNc2nc(NCc3ccco3)c3nc(NCc4ccco4)[nH]c3n2)c1	< 4.30	> 50	104	102%	92%	< 3.70	116	
Cc1ccc(Nc2nc(NCC3CCCO3)nc(Nc3ccc(C)cc3)n2)cc1 (stereo in doubt; 8(n.p)) [listing 1 of 2 here]			5.2			3.98	66	pIC50 ([1]; u2os): 6.48; Activity [8]: 20%; viability at 48 h, 5 µM [9]: 90%
Cc1ccc(Nc2nc(N)nc(Nc3ccc(C)cc3)n2)cc1	5.60	42.2				3.94		CC50 at 48 h [10]: 57 µM; inhibition [11]: Dose-dependent effect; pIC50 [12]: 5.25; Activity [13]: inactive; Activity [14]: inactive; Activity [15]: inactive; Ratio CC50/IC50 [16]: 17; Ratio CC50/IC50 [17]: 10
CCOC(=O)c1[nH]c2ccc(F)cc2c1NC(=O)NC1CCCCC1	< 4.30	> 50	84	42%	81%	< 4.30	103	
COc1ccc(Nc2nc(Nc3ccc(OC)cc3)nc(NC3CCCC3)n2)cc1	< 5.30	> 50	30	98%	94%	< 3.70	67	Activity [8]: 94%; viability at 48 h, 5 µM [9]: 87%
Cc1ccc(Nc2nc(NCC3CCCO3)nc(Nc3ccc(C)cc3)n2)cc1 (stereo in doubt; 8)		> 50						pIC50 ([1]; u2os): 4.80; IC50 [6]: Not Active; IC50 ([12]; tzm-bl): Not Active; Ratio IC50 [18]: 10
Cc1ccccc1Nc1nc(Cn2ccc(C(F)(F)F)cc2=O)nc(=N)[nH]1	< 4.30	> 50	101	89%	88%	< 3.70	105	
CCCn1c(NCCN(CC)CC)nc2c1c(=O)[nH]c(=O)n2C	< 4.30	> 50	128	103%	89%	< 3.70	101	
Cc1ccc(Nc2nc(NCC3CCCO3)nc(Nc3ccc(C)cc3)n2)cc1 (single isomer, unassigned; isomer 1)								pIC50 ([1]; u2os): 4.74
Cc1ccc(Nc2nc(O)nc(Nc3ccc(C)cc3)n2)cc1	7.17	> 12.5				4.26		CC50 at 48 h [10]: > 12.5 µM; pIC50 [12]: 6.80; Activity [13]: inactive; Activity [14]: inactive; pIC50 ([15]; Human immunodeficiency virus 1, U2OS): 5.10; Ratio IC50 [19]: >100
Cc1ccc2[nH]c(=O)c(CN(CCCO)C(=S)NC[C@@H]3CCCO3)cc2c1	< 4.30	> 50	68	108%	98%	< 3.70	108	
Nc1nc(COC(=O)c2c[nH]c3ccccc23)nc(Cc2ccc(F)cc2)n1	< 4.30	> 50	118	87%	86%	< 3.70	101	
Cc1ccnc2c1NC(=O)c1cccnc1N2C1CC1 [NEVIRAPINE]		> 100		9%	13.7%			CC50 at 48 h [10]: > 100 µM; Activity [8]: 0.5%; pIC50 [12]: 7.59; Activity [20]: Non-toxic; Activity [21]: Non-toxic
Nc1c(NCCO)cc(Nc2ccccc2)c2c1C(=O)c1ccccc1C2=O	< 5.30	> 5		66%	90%	< 3.70	42	Activity [8]: 111%; viability at 48 h, 5 µM [9]: 99%
Cc1c(CCC(=O)NCC(=O)NCC(=O)O)c(=O)oc2c(C)c(O)ccc12	< 4.30	> 50	94	93%	92%	< 3.70	99	
Cc1ccccc1Nc1nc(N)nc(CN(C)Cc2ccc(F)cc2)n1	< 4.30	> 50	53	89%	103%	< 3.70	84	Activity [8]: 151%; viability at 48 h, 5 µM [9]: 96%
Cc1ccc(Nc2nc(NCC3CCCO3)nc(NCC3CCCO3)n2)cc1 (stereo not drawn)		> 50						IC50 ([1]; u2os): Not Active; CC50 at 48 h [10]: > 50 µM
CNc1nc(Nc2ccc(C)cc2)nc(Nc2ccc(C)cc2)n1	< 5.30	> 5		79% and 82%	85% and 86%	< 3.70	46	Activity [8]: 84% and 80%; Activity [20]: 40%; viability at 48 h, 5 µM [9]: 96%; Activity [21]: 91%
Cc1ccc(Nc2nc(Nc3ccc(C)cc3)nc(Nc3ccc(C)cc3)n2)cc1		> 50						IC50 ([1]; u2os): Not Active; CC50 at 48 h [10]: > 50 µM
Cc1ccc(Nc2nc(N)nc(COC(=O)c3cnc4ccccc4n3)n2)cc1	< 4.30	> 50	75	54%	82%	< 3.70	103	
Cc1ccc(Nc2nc(COc3ccc(Cl)cc3)nc(=N)[nH]2)cc1	< 4.30	> 50	82	86%	79%	< 3.70	76	Activity [8]: 125%; viability at 48 h, 5 µM [9]: 93%
Cc1ccc(Nc2nc(NCC3CCCO3)nc(Nc3ccc(C)cc3)n2)cc1 (single isomer, unassigned; isomer 2)								pIC50 ([1]; u2os): 4.49; CC50 at 48 h [10]: > 50 µM
Cc1ccc(Nc2nc(NCC3CCCO3)nc(Nc3ccc(C)cc3)n2)cc1 (stereo in doubt; 8(n.p)) [listing 2 of 2 here]				53%	59%			
O=C1NC(=S)N(CCC2=CCCCC2)C(=O)/C1=C\NCCO	< 4.30	> 50	54	78%	92%	< 3.70	98	
